Measured values taken from the RNAGym collection of RNA variant scans (doi:10.1126/science.aae0568).
This sample holds only a part of the variants without activity.

B1: tRNA (parent)
chain: GUUCCGUUGGCGUAAUGGUAACGCGUCUCCCUCCUAAGGAGAAGACUGCGGGUUCGAGUCCCGUACGGAACG

Variants of: B1
Assay: yeast fitness relative to wild type (ratio to wild type); higher = fitter; tRNA-Arg(CCU), competitive growth, 37 C, YPD
How it was run: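 For this measurement, the tRNA-Arg(CCU) gene was varied by chemical synthesis at a 3% per-site mutation rate across 69 sites, and each variant was placed at the native genomic locus in Saccharomyces cerevisiae. The pooled strains went through a 24-hour competition in YPD at 37°C in six parallel replicates, with amplicons from start and end populations read by 100-nucleotide paired-end sequencing. Darwinian fitness relative to wild type followed from the change in each genotype's frequency. Genotypes needed ≥ 100 starting reads, and estimates < 0.5 were set to 0.5.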

| Variant | yeast fitness |
| --- | --- |
| GUUCCGUUAGCGUAAUGGUAACGUGUCUCCCGCCUAAGGAGAAGACUGCGGGUUCGAGUCCCGUCGGGAACG | ≤ 0.5 |
| GUUCCGUUAGCGUAAUGGUAACGCGUCUUCCUCCUAAGGAGAAGACUGCGGGUUUGAGUCCCGUACGGAACG | 0.535 |
| GUUCCGUUAGCGUAAUGGUAACGCGUCUUCUUCCUAAGGAGUAGACUGCGGGUUCGAGUCCCGUACGGAACG | 0.615 |
| GUUCCGUUAGCGUAAUGGUAACGCGUCUCCAUCCUAAGGAGAAGACUGCGGGUUCGAGUCCCGUCCGGAACG | 0.871 |
| GUUCCGUUAGCGUAAUGGUAACGCGUCUCCAUCCUAAGGAGAAGACUGCGGGUUCGAGUCCCGUUCGGAACG | ≤ 0.5 |
| GUUCCGUUAGCGUAAUGGUAACGCGUCUCACUCCUAAGGAGAAGCCUGAGGGUUCGAGUCCCGUACGGAACG | 0.651 |
| GUUCCGUUAGCGUAAUGGUAACGCGUCUCUCUACUUAGGAGAUGACUGCGGGUUCGAGUCCCGUACGGAACG | ≤ 0.5 |
| GUUCCGUUAGCGUAAUGGUAACGCGUUUCCCUCCUAAGGAGAAGCCUGCGGGUUCGAGUCCCGUACGGAACG | 0.904 |
| GUUCCGUUAGCGUAAUGGUAACGCGUCUCACUCCUAAAGAGCAGACUGCGGGUUCGAGUCUCGUACGGAACG | ≤ 0.5 |
| GUUCCGUUAGCGUAAUGGUAACGCGUCUUCCACCUAAGGAGAUGACUGCGGGUUCGAGUCGCGUCGGGAACG | ≤ 0.5 |
| GUUCCGUUAGCGUAAUGGUAACGCGUCUCGCUCCUAAGGAGACGACUGCGGGUUCGAGUCCCGUACGGAACG | ≤ 0.5 |
| GUUCCGUUAGCGUAAUGGUAACGCGUCUCUCUCCUAAGGAGAAAACUGCGGGUUCGAGUCCCGUUCGGAACG | 0.578 |
| GUUCCGUUAGCGUAAUGGUAACGCGUCUCCUUCCUAAGGAGAAGACUGCGGGUUUGAGUCCCGUACGGAACG | 0.694 |
| GUUCCGUUAGCGUAAUGGUAACGCGUCUCACUCCUAAGGAGCAGACUGCGGGUUCGAGUCCCGUACGAAACG | ≤ 0.5 |
| GUUCCGUUAGCGUAAUGGUAACGCGUGUCCCUGCUAAGGAGAAGACUGCGGGUUGGCGUCCCGUACGGAACG | ≤ 0.5 |
| GUUCCGUUAGCGUAAUGGUAACGCGUUUCCCUCCUAAGGAGAGGACUGCGGGUUCGAGUCCCGUACGGAACG | 0.588 |
| GUUCCGUUAGCGUAAUGGUAACGCGUCUCCUUCCUAAGGAGAAGACUGCGGGUUCGCGUCCCGAACGAAACG | ≤ 0.5 |
| GUUCCGUUAGCGUAAUGGUAACGCGUCUCUCUCCUAAGGAGAAGACUGCGGGUUCGAGUCCCGUACGCAACG | ≤ 0.5 |
| GUUCCGUUAGCGUAAUGGUAACGGGUCCCCCUCCUAAGGAGAAGACUGCGGGUUCGCGUCCCGUACGGAACG | ≤ 0.5 |
| GUUCCGUUAGCGUAAUGGUAACGUGUCUCCCUCCUAAGGUGAAGACUGCGGGUUCGUGUCCCGUACGGAACG | 0.514 |
| GUUCCGUUAGCGUAAUGGUAACGUGUCUCCCUCCUAAGGAGAAGACUGCGGGUUCGACUCCCGUACCGAACG | ≤ 0.5 |
| GUUCCGUUAGCGUAAUGGUAACGCGUCUCCUUCCUAAGGAGAAGACUGCGGGUUCGAGUUCUGUACGGAACG | ≤ 0.5 |
| GUUCCGUUAGCGUAAUGGUAACGCGUCUCCGUCCUAAGGAGAAGACUGCGGGUUCCAGUCCCGUACGGAACG | 0.753 |
| GUUCCGUUAGCGUAAUGGUAACGCGUCUCCUUCCUAAGGAGAAGACUGCGGGUUCGAGUCCCGUACGGAACG | 0.982 |
| GUUCCGUUAGCGUAAUGGUAACGCGUCUCCAUCCUAAGGAGAAGACUGCGGGUUCGAGUCCCGUACGGAACG | 0.862 |

| Variant | yeast fitness |
| --- | --- |
| GUUCCGUUAGCGUAAUGGUAACGCGUCUCCAUCCUAAGGAGAAGACUGCCGGUUCGAGUCCCGUACGGAACG | 0.604 |
| GUUCCGUUAGCGUAAUGGUAACGCGUCUCGCCCCUAAGGAAAAGACUGCGGGUUCGUGUCCCGUACGGAACG | ≤ 0.5 |
| GUUCCGUUAGCGUAAUGGUAACGCGUCUCCGUCCUAAGGAGAAGACUGCGGGUUCCAGUCCCGUAAGGAACG | ≤ 0.5 |
| GUUCCGUUAGCGUAAUGGUAACGCGUCUACAUCCUAAGGCGAAAACUGCGGGUUCGAGACCCGUACGGAACG | ≤ 0.5 |
| GUUCCGUUAGCGUAAUGGUAACGGGUCUCCCUCGUAAGGAGAAGACUGCGGGUUCGAGUCUCGUACGGAACG | ≤ 0.5 |
| GUUCCGUUAGCGUAAUGGUAACGCGUAUCCCUCCUAAGGAGAAGACUGUGGGUUCGAGUUCAGUGCGGAACG | ≤ 0.5 |
| GUUCCGUUAGCGUAAUGGUAACGCGUCUCCAUACUAAGGAGAAGACUGCGGGUUCGAGUCCCGUACGGAACG | ≤ 0.5 |
| GUUCCGUUAGCGUAAUGGUAACGCGUCUCCUUCCUAAGGAGAAGACUGCGGGUUCGAGUGUCAUACGGAACG | ≤ 0.5 |
| GUUCCGUUAGCGUAAUGGUAACGCGUGUCCCUCCUAAGGGGAAGACUGCGGGUUCGAGUCCCGUACGAAACG | ≤ 0.5 |
| GUUCCGUUAGCGUAAUGGUAACGCGUCUCCUUCCUAAGGAGAAGACUGCGGGUUCGAGUCCCGUACGGACCG | 0.766 |
| GUUCCGUUAGCGUAAUGGUAACGCGUCUGCCUCCUAAGGAGAAGUGUACGGGUUCCAGUCCCGUACGGAACG | ≤ 0.5 |
| GUUCCGUUAGCGUAAUGGUAACGCGUCUGGCUCCUAAGGAGAAGAGUGCGGGUUCGAGUCCCGUACGGAACG | ≤ 0.5 |
| GUUCCGUUAGCGUAAUGGUAACGUGUCUCCCUCCUAAGGAGAAGACUGCGGGAUCGAGUCCCGUAUGGAACG | 0.529 |
| GUUCCGUUAGCGUAAUGGUAACGCGUUUCCCUCCUAAGGAGAAGAGUGCGGGUUCGAGUCCCGUACGGAACG | 0.708 |
| GUUCCGUUAGCGUAAUGGUAACGCGUCUGCCUCCUAAGGAGAAGACUGCGGGUUCGAGUCCCGUAUGGAACG | ≤ 0.5 |
| GUUCCGUUAGCGUAAUGGUAACGCGUCUCGCUCCUAAGGAGAAGACUGCGGGUUCGACUCCCGUACGGAACG | ≤ 0.5 |
| GUUCCGUUAGCGUAAUGGUAACGCGUCUUCCUCCUAAGGAGAAGAUUGCGGGUUCGAGUCCCGUACGGAACG | 0.626 |
| GUUCCGUUAGCGUAAUGGUAACGUGUCUCCCUCCUAAAGAGAAGACUCCGGGUUCGAGUCCCGUACGGAACG | ≤ 0.5 |
| GUUCCGUUAGCGUAAUGGUAACGCGUCUCGCUCCUAAGGAGAAGACUGCGGGUUCGAGUCCCGUACGGAUCG | 0.57 |
| GUUCCGUUAGCGUAAUGGUAACGCGUCUCCAUCCUAAGGACAAGACUGCGGGUUCGAGUCCCGUACGGCACG | ≤ 0.5 |
| GUUCCGUUAGCGUAAUGGUAACGCGUCUGCCUCCUAAGGAGAAGACUGCGGGUUCGAGUCCCGUACGGAACG | 0.555 |
| GUUCCGUUAGCGUAAUGGUAACGCGUCUACCUCCUAAGGAGAAGACUGCGGGUUCGAGUCCCGUACGGAACG | 0.735 |
| GUUCCGUUAGCGUAAUGGUAACGCGUCUGCCUCCUAAGGAGAAGACUGCGGGUUCGGGUCCCGUACGGAACG | ≤ 0.5 |
| GUUCCGUUAGCGUAAUGGUAACGCGUGUCCCUCAUAAGGAGAAGAGUGCGGGUUAGAGUCCCAUACGGAACG | ≤ 0.5 |
| GUUCCGUUAGCGUAAUGGUAACGCGUCUUCCUCCUAAGGAGAGGACUGCGGGUUCGAGUCCCGUACGUAACG | 0.527 |

| Variant | yeast fitness |
| --- | --- |
| GUUCCGUUAGCGUAAUGGUAACGCGUCUACCUCCUAAGGAGAAGACUACGGGUUCGAGUCCCGUACGGAACG | ≤ 0.5 |
| GUUCCGUUAGCGUAAUGGUAACGCGUCUCCGUCCUAAGGAGAAGACUGGGCGUUCGAGUCCCGUACGGAACG | ≤ 0.5 |
| GUUCCGUUAGCGUAAUGGUAACGCGUCUCUCUACUUAGGAGAAGACUGUGGGUUCGAGUCCCGUACGGAACG | ≤ 0.5 |
| GUUCCGUUAGCGUAAUGGUAACGUGUCUCCCACCUAAGGAGAAGACUGCGGGUUCGAGUCCCGUACGGAACG | 0.564 |
| GUUCCGUUAGCGUAAUGGUAACGCGUCUCACUCCUAAGGAGAAGACUGCGGGUUCGCGUCCCGUACGGAUCG | ≤ 0.5 |
| GUUCCGUUAGCGUAAUGGUAACGCGUCUCCCUACUAAGGAGAAGAAUGCGGGUUCCAGUCCCGUACGGAACG | ≤ 0.5 |
| GUUCCGUUAGCGUAAUGGUAACGUGUCUCGCUCAUAAGGAGAAGACUGGGGGUUCGAGUCCCGUACGGAACG | ≤ 0.5 |
| GUUCCGUUAGCGUAAUGGUAACGGGUCUCCCUCCUAAGGACAAGACUGCGGGUUCGAGUCCCGUAGGGAACG | ≤ 0.5 |
| GUUCCGUUAGCGUAAUGGUAACGCGUCUCUCUCGUAAGGCGAAGACUGGGGGUUCGAGUCCCGUACGCAACG | ≤ 0.5 |
| GUUCCGUUAGCGUAAUGGUAACGCGUCUCCUUCCUAAGGAGAUGACUGCGGGUUCGAGUCCCGUACGGAACG | 0.697 |
| GUUCCGUUAGCGUAAUGGUAACGCGUCUACCUCAUAAGGAGAAGACUGCGGGUUCGAGUCCCGUACCGAACG | ≤ 0.5 |
| GUUCCGUUAGCGUAAUGGUAACGCGUCUACCUCAUAAGGAGAAGACUGCGGGUUCGAGUCCCGUACGGAACG | 0.576 |
| GUUCCGUUAGCGUAAUGGUAACGCGUGUCCCUCCUAAGGAGAGGACUGCGGGUUCGAGUCCCGUAGGGAACG | 0.717 |
| GUUCCGUUAGCGUAAUGGUAACGCGUCUCCAUCCUAAGGAGAAGACUGCGGGUUCAAGUCCCGUACAGAACG | ≤ 0.5 |
| GUUCCGUUAGCGUAAUGGUAACGCGUCUCUCUCCUAAGGAGAAGACUGCGGAUUCGAGUCCCGUACGGAACG | ≤ 0.5 |
| GUUCCGUUAGCGUAAUGGUAACGCGUCUACCUCCUAAGGAGAAGACUGCAGGUUCGAGUCCCGUACGGAACG | 0.62 |
| GUUCCGUUAGCGUAAUGGUAACGCGUUUCCCUCCUAAGGAGAAGACUGCGGGUUCAAGUCCCGUACAGAACG | ≤ 0.5 |
| GUUCCGUUAGCGUAAUGGUAACGCGUCUCCAUCCUAAGGAGAAGAAUGCGGGUUCGGGUCCCGUACGGAACG | ≤ 0.5 |
| GUUCCGUUAGCGUAAUGGUAACGCGUGUCCCUCAUAAGGAGAAGAGUGCGGGUUCGAGUCCCGUACGGAACG | ≤ 0.5 |
| GUUCCGUUAGCGUAAUGGUAACGCGUGUCCUUCCUAAGGAGAAGAGUGCGCGUUCGAGUCCCGUACGGAACG | 0.594 |
| GUUCCGUUAGCGUAAUGGUAACGCGUCUCUCUCCUAAGGAGAAGACUGUGGGUUCGAGUCCCGAACGGAACG | ≤ 0.5 |
| GUUCCGUUAGCGUAAUGGUAACGCGUCUCCUUCCUAAGGCGAAGACUGCGGGUUCGAGUCCCGUACGGAACG | 1.04 |
| GUUCCGUUAGCGUAAUGGUAACGCGUGUCCCUCCUAAGGGGAAGACUGCGGGUUCGAGUCCCGUACGGAACG | 0.53 |
| GUUCCGUUAGCGUAAUGGUAACGUCUCUCGCUCCUAAGGAGAAGACUGCCGGUUCAAGUCCCGUAUGGAACG | ≤ 0.5 |
| GUUCCGUUAGCGUAAUGGUAACGUGUCUCCCUCCUAACGAGAAGACUGCGGGUUCCAGUCCCGUACGGAACG | ≤ 0.5 |
